Compound activity deposited in PubChem BioAssay by Broad Institute.
Wnt act: Wnt/beta-catenin pathway activators, primary screen, cell-based, plate reader, single point | 1.2% of 300,000 active | activation, % at 9.35 µM | Wnt/beta-catenin reporter cell assay, activator; in the data active = activation above about 30%, passing the limit was not always enough; inconclusive = no clear call, values can overlap the other calls;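 note: 0% = neutral control wells and 100% = positive control wells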
SR-BI DiI inh: inhibitors of SR-BI mediated HDL lipid uptake, primary screen, ldlA[mSR-BI] cells, fluorescence, single point. ldlA[mSR-BI] CHO cells, DiI-HDL uptake fluorescence, 3 h. inhibition, % at 12.5 µM. 0.96% of 320,000 active. AID 488896, 2010;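 active = mean replicate inhibition of at least 70% and a set share of replicates each scoring 70 or more; inconclusive = meets just one of the two criteria; inactive = fails both criteria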;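 note: 0% = median of neutral control wells and 100% = median of positive control wells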
Target sequence (Q61009 whole entry, looked up): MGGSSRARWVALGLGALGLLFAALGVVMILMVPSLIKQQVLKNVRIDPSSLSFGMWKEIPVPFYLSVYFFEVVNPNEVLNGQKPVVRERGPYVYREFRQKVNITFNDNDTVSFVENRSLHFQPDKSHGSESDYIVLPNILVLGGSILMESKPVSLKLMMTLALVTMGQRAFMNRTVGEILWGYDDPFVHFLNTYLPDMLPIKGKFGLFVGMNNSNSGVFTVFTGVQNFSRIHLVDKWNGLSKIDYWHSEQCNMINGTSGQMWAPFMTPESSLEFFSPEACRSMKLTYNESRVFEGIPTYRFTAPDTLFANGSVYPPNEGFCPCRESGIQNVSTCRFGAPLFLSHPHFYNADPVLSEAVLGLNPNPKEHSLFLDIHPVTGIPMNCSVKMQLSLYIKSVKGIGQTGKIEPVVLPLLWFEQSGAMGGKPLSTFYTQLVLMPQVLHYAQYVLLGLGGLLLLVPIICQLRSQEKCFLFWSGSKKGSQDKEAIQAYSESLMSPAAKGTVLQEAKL
SR-BI DiI-HDL act: activators of SR-BI mediated DiI-HDL uptake, primary screen, ldlA[mSR-BI] CHO cells, DiI fluorescence | activation, % at 12.5 µM | 0.096% of 320,000 active | 3 h; 100 = double the neutral-control signal;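 active = mean replicate activation of at least 60% and every replicate at or above 60%; inconclusive = mean or all-replicate condition met, but not both; inactive = mean below 60% and not all replicates reaching 60%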;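 note: 0% = median plate neutral-control signal and 100% = twice that signal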
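Test system: SR-BI-overexpressing, LDLR-lacking CHO cells. Measured by: DiI fluorescence, bottom read. Medium: Ham's F12 with 0.5% BSA, HEPES 25 mM, pH 7.4. Timing: 3 h uptake period with compound, 37 °C.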
MITF TRPM1 HTS: activators of MITF-driven TRPM1 promoter reporter, primary screen, cell-based, SK-MEL-5, luciferase, single point; SK-MEL-5 TRPM1-promoter luciferase, 24 h; % of positive control, neutral wells = 0; activation, % at 12.5 µM; 0.75% of 300,000 active; AID 588334, 2011;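 active = mean activation of at least 80% with every replicate also reaching 80%; inconclusive = mean reaches 80% but some replicate falls short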;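 note: 0% = neutral control wells and 100% = parthenolide positive control wells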
HSF1 activator: HSF-1 activators, primary screen, NIH3T3-HGL cells, MG132 stress, luminescence, single point; NIH3T3-HGL HSF-1 luciferase reporter, 8 h; 100% = twice DMSO control signal; activation, % at 9 µM; 1.7% of 300,000 active; AID 504408, 2011;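 active = mean replicate activation of at least 50% with a set share of replicates each reaching 50%; inconclusive = only one of those two conditions met; inactive = mean below 50% and too few replicates reaching it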;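 note: 0% = median of the neutral control wells and 100% = twice that signal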
The depositor's hits bear a star; ? = inconclusive; . = no result given. Rows were chosen to be rich in hits. Some 3.6% of all compounds tested hit in one or more screens of this group.

SMILES | Wnt act | SR-BI DiI inh | SR-BI DiI-HDL act | MITF TRPM1 HTS | HSF1 activator
CC(=O)C1=CCN(C)CC1 | 0.9 | . | . | . | .
Cc1ccc(S(=O)(=O)N2CCN(C(=O)COC(=O)/C=C/c3ccc(OC(F)F)cc3)CC2)cc1 | -13.4 | 20.3 | -20.3 | -2.5 | .
COc1cccc(/C=C/C(=O)Oc2ccc(C(=O)c3ccc(F)cc3)cc2)c1 | 6.3 | -6.0 | 6.0 | 0.9 | 8.1
Cc1ccc(Nc2nnc(SCC(=O)Nc3ccc(S(=O)(=O)N4CCOCC4)cc3)s2)cc1 | 7.5 | 0.5 | -0.5 | 48.4 | 71.9*
CC1CCCN(c2nc3ccsc3c(=O)s2)C1 (stereo not given) | 52.5* | -1.1 | 1.1 | 72.9 | 26.8
COc1ccc(-c2ccc(NC(=O)c3ccc(Br)o3)cc2)nn1 | 30.9* | 11.1 | -11.1 | 97.6* | 9.6
CC1CCc2nc(NC(=O)Cc3cccs3)sc2C1 (stereo not given) | -2.8 | 14.2 | -14.2 | 126.3* | 34.6
C/C(Cl)=C/Cc1c(C)[nH]c2c(ccc3ccccc32)c1=O | -1.3 | 15.8 | -15.9 | 8.3 | 12.5
NC(=S)N/N=C1\CCOc2ccc(Cl)cc21 | 0.3 | 73.3* | -73.3 | -2.7 | -1.2
O=C1C=C(c2cc(C(F)(F)F)cc(C(F)(F)F)c2)C[C@@H](c2ccc(Cl)cc2)C1 | -5.5 | 74.4* | -74.4 | -6.3 | .
O=C(NN=C(c1ccccc1)c1ccccc1)C(CCl)C1CCCCC1 (stereo not given) | 0.7 | -14.0 | 14.0 | -8.4 | .
COc1n[nH]c(C(=O)Nc2nc3ccccc3s2)c1[N+](=O)[O-] | 53.2* | -18.3 | 18.3 | -11.9 | -69.2
Cc1nc2nc(C)c(C)nc2nc1C | 0.3 | . | . | . | .
CCOC(=O)CSc1nc2cc3c(cc2cc1C#N)OCO3 | . | 26.9 | -26.9 | 90.5* | .
CC1(Cc2ccc3ccccc3n2)C(=O)Nc2ccc(OC(F)(F)F)cc21 (stereo not given) | -24.5 | . | . | . | .
Cc1cc(C)c(C)c(OCc2nc(-c3cccnc3)no2)c1 | -5.2 | 6.9 | -6.9 | . | -18.6
CC(=O)ON=C1C=CC(=C(C#N)c2ccccc2)C=C1 | -1.9 | . | . | . | .
O=C(/C=C(\Nc1cc(Cl)c(F)c(Cl)c1)c1ccccc1)c1ccccc1 | 14.7 | . | . | . | .
COc1ccc(NC(=O)c2ccc(NC(=O)c3ccco3)cc2)c(OC)c1 | 1.1 | 81.5* | -81.5 | -0.4 | 7.0
O=C(CCc1nnc(C2CCCCC2)o1)N1CCN(c2ccccc2F)CC1 | 32.9* | . | . | 73.6 | 37.0
Cc1ccc(OCC(=O)O/N=C(\N)c2ccccn2)cc1C | 38.7* | . | . | . | 107.8*
COc1cc(OC)cc(C(=O)N2CCN(C(=O)c3ccc(-c4ccccc4)cc3)CC2)c1 | -0.7 | 79.4* | -79.4 | 1.8 | 9.6
Cc1ccccc1NC(=S)N/N=C/C(C)c1ccccc1 (stereo not given) | -2.0 | -6.0 | 6.0 | 0.9 | -12.1
CCCCCCC(=O)N(O)C1CC(=O)N(c2ccc(C)cc2)C1=O (stereo not given) | 7.2 | -14.9 | 14.9 | -13.0 | -3.1
CN(C)S(=O)(=O)c1ccc(-c2csc(N/N=C/c3ccc(O)cc3)n2)cc1 | -21.9 | 87.2* | -87.2 | -70.6 | -9.6
SMILES | Wnt act | SR-BI DiI inh | SR-BI DiI-HDL act | MITF TRPM1 HTS | HSF1 activator
CCOc1ccc(C(=O)OCC(=O)NC2CCCCCCC2)cc1 | 0.2 | 14.7 | -14.7 | -4.6 | .
CC1(C(=O)Nc2ccc3c(c2)OCCO3)CSCC(=O)N1Cc1ccco1 (stereo not given) | 1.2 | . | . | . | .
COCCCN(C(=O)c1ccccc1)c1nc(-c2ccc(OC)cc2)cs1 | -1.9 | 27.0 | -27.0 | . | 4.7
CC(=O)Nc1ccc2cnn(C(C)=O)c2c1 | 3.1 | . | . | . | .
CC1Sc2ccc(C(=O)Nc3ccccc3OC(F)F)cc2NC1=O (stereo not given) | 34.9* | 9.7 | -9.7 | 62.3 | 15.0
Cc1ccc(-c2ccc(CCC(=O)O)n2NC(=O)c2ccc([N+](=O)[O-])cc2)cc1 | 53.5* | -7.4 | 7.4 | 1.8 | 10.3
Cc1ccc(C(=O)NCCC(=O)N2CCOCC2)cc1 | 37.0* | -16.4 | 16.4 | 44.6 | 32.0
Cc1ccc(NC(=O)c2cnc(N3CCN(c4ccccn4)CC3)c3ccccc23)c(Br)c1 | -39.2 | 77.8* | -77.8 | -37.3 | -66.1
CCCCNC(=O)C1(C)CCN1C(=O)Cc1cccc2ccccc12 (stereo not given) | -0.9 | . | . | . | .
O=[N+]([O-])c1cccc(C=NNc2ccccc2)c1 | -2.6 | 4.8 | -4.8 | 60.8 | .
O=C(Nc1nc(-c2nc3ccccc3s2)cs1)C1CC1 | 48.7* | 5.5 | -5.5 | . | 67.3*
Cc1ccn2c(/C=N/OCc3cccc(F)c3)c(-c3ccc(Cl)cc3)nc2c1 | . | 77.6* | -77.6 | 6.2 | 5.2
Cc1ccc(C)c(OCc2nc3ccccc3[nH]2)c1 | 45.7* | 6.9 | -6.9 | 69.2 | 39.2
CN(c1cccc(NC(=O)COc2ccc(Cl)cc2Cl)c1)S(C)(=O)=O | 37.3* | -3.0 | 3.0 | . | 15.3
CN1CCC(=NNc2ccc(S(=O)(=O)N3CCOCC3)cc2[N+](=O)[O-])CC1 | -5.7 | -6.0 | 6.0 | -5.9 | 98.0*
CC(C)CN(C(=O)COC(=O)CSc1ccc(Br)cc1)C1CCS(=O)(=O)C1 (stereo not given) | -0.9 | -2.9 | 2.9 | 3.6 | .
CCCCc1c(-c2ccccc2OC)ncn1Cc1ccccc1C | -1.4 | . | . | . | .
Nc1nc(SCc2ccccc2)sc1C(=O)N1CCCCC1 | 42.8* | . | . | . | .
S=C(c1ccc(-c2cccc(Cl)c2)o1)N1CCCCC1 | 40.2* | 9.5 | -9.5 | 93.4* | 73.1*
Clc1ccc(-c2cn3c(n2)SCC3)cc1 | 46.8* | 7.4 | -7.4 | 79.7 | 58.4*
CCOC(=O)C1=CCN(S(=O)(=O)c2ccc([N+](=O)[O-])cc2)C1c1ccc(C)cc1 (stereo not given) | -1.3 | . | . | . | .
NC(=O)c1ccc(NC(=O)CC23CC4CC(CC(Br)(C4)C2)C3)cc1 | -1.7 | -21.0 | 21.0 | -9.9 | 75.5*
Cc1ccc(C(=O)Nc2ccc3nc(C)sc3c2)s1 | . | 39.9 | -39.9 | 44.7 | 56.1*
CCOC(=O)/C=C(\C)Nc1cc(C)nn1-c1ccccc1 | -4.8 | 0.4 | -0.4 | 4.9 | 53.9*
CC(=O)CC1c2ccccc2C=C(c2ccsc2)N1c1ccc(-c2cccs2)cc1 (stereo not given) | -5.0 | . | . | . | .
SMILES | Wnt act | SR-BI DiI inh | SR-BI DiI-HDL act | MITF TRPM1 HTS | HSF1 activator
CN1CCN(c2ccc(Nc3ccnc4cc(Cl)ccc34)cc2)CC1 | -1.4 | 12.4 | -12.4 | . | 52.0*
Cc1cc(C)cc(NC(=O)c2sc3nc(C)cc(C)c3c2N)c1 | 10.8 | 67.3 | -67.3 | 62.9 | 4.0
Cc1c(OCC(=O)N[C@H](C(=O)O)c2ccccc2)ccc2c3c(c(=O)oc12)CCCC3 | -1.7 | -18.5 | 18.5 | 5.4 | 3.2
O=C(Nc1ccc(CN2CCOCC2)cc1)c1ccc(-c2cccc([N+](=O)[O-])c2)o1 | -2.0 | 72.1* | -72.1 | 13.2 | 4.5
CC1Sc2ccc(C(=O)Nc3ncccc3O)cc2NC1=O (stereo not given) | -2.2 | 11.8 | -11.8 | 37.7 | 25.5
O=C(COC(=O)c1cc(=O)[nH]c(=O)[nH]1)Nc1cccc(Cl)c1 | -0.5 | -45.9 | 45.9 | 0.7 | .
Cc1nc2c3cc(F)ccc3n(Cc3ccc(F)cc3)c2s1 | -10.6 | 80.2* | -80.2 | -24.6 | -13.2
Cc1ccc(OCC(=O)c2cc(C)n(C3CC3)c2C)c([N+](=O)[O-])n1 | . | -7.1 | 7.1 | 14.4 | -13.6
Cc1ccccc1-c1nnc(-c2ccccc2C)o1 | 47.1* | -16.8 | 16.8 | 58.3 | 20.6
